Each structure is given as a SMILES string.

Among the data in ChEMBL document CHEMBL1142876, “Non-carboxylic analogues of arylpropionic acids: synthesis, anti-inflammatory activity and ulcerogenic potential” (Eur J Med Chem, 2007) are Activity values, retold here.

For data set [1], the system named is Rattus norvegicus. The data set can be described thus: Antiinflammatory activity against carrageenan-induced paw edema in Albino rat at 30 mg/kg body weight, sc. The data set is classed as functional. To be noted: route subcutaneous. In outline:
(§1)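 Rats from National Research Centre, acclimatised one week, 12 h light/dark, food and water ad libitum; groups of six. Right hind paw sub-plantar injection of 0.05 mL 1% carrageenan in saline. Drugs dissolved in DMSO, given subcutaneously; vehicle controls got DMSO. Paw volume measured before and 0.5, 1.5, 2, 3, 6, 8 h post-carrageenan; edema AUC by trapezoidal method, mean ± S.E.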
On the technique in general: Carrageenan injected into the paw causes an acute inflammation.

Data set [2] concerns Rattus norvegicus. The data set can be described thus: Toxicity assessed as ulcerogenic effect in Albino rat at 30 mg/kg, po twice a day after 3 days. The data set is classed as organism-based. Also on record: dose 30 mg/kg, route oral. To be noted: in vivo, 72 h. In outline:
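Male albino rats, 150–200 g, fasted 12 h (water ad libitum), six per group. Oral dosing in two equal doses of 30 mg/kg at 0 and 12 h for three successive days; controls received 1% gum acacia orally. Killed with diethyl ether 6 h after final dose; stomach opened along greater curvature, saline-washed, examined under 3× lens for hyperemia, haemorrhage or ulcer. % ulceration = ulcer-bearing animals/group total ×100.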

Data set [3] deals with Rattus norvegicus. Kind of data set: Antiinflammatory activity against carrageenan-induced paw edema in Albino rat at 200 mg/kg body weight, sc. The data set is classed as functional. The following applies: route subcutaneous. In outline:
as §1

In the data set on Rattus norvegicus [1], `COc1ccc2cc(C(C)c3nnc(Nc4ccc(Br)cc4)[nH]3)ccc2c1` (centres undefined) gave an Activity of 69.67%.
On to `CC(c1ccc(-c2ccccc2)c(F)c1)c1nnc(Nc2cccc(Cl)c2)[nH]1` (centres undefined), for which the Activity with Rattus norvegicus [1] worked out at 69.65%; in the data set with Rattus norvegicus [2], 0%.
Turning to `COc1ccc2c(c1)c(CC(=O)O)c(C)n2C(=O)c1ccc(Cl)cc1` [INDOMETHACIN], the Activity in the data set on Rattus norvegicus [2] worked out at 100%.
As to `COc1ccc2cc(C(C)c3nnc(Nc4cccc(Cl)c4)[nH]3)ccc2c1` (centres undefined), the Activity with Rattus norvegicus [1] is 66.8%; in the data set with Rattus norvegicus [2], 0%.
Take `CC(C)Cc1ccc(C(C)c2nnc(Nc3ccc(Br)cc3)[nH]2)cc1` (centres undefined): the values for the Activity in the data set with Rattus norvegicus [1] and with Rattus norvegicus [2] were 69.52% and 33.3%, respectively.
In the case of `CC(c1ccc(-c2ccccc2)c(F)c1)c1nnc(Nc2ccc(Br)cc2)[nH]1` (centres undefined), the results for the Activity in the data set with Rattus norvegicus [1] and in the data set with Rattus norvegicus [2] were 68.36% and 0%, respectively.
As to `C[C@]12CCC(=O)C=C1CC[C@@H]1[C@@H]2[C@@H](O)C[C@@]2(C)[C@H]1CC[C@]2(O)C(=O)CO` [HYDROCORTISONE], in the data set on Rattus norvegicus [3], the Activity is on record as 73.39%.
Consider `CC(C)Cc1ccc(C(C)c2nnc(Nc3cccc(Cl)c3)[nH]2)cc1` (centres undefined), for which the Activity with Rattus norvegicus [1] was determined as 70.86%.
Molecule `CC(C)Cc1ccc(C(C)C(=O)O)cc1` (centres undefined) [IBUPROFEN] registered an Activity in the data set with Rattus norvegicus [1] of 86.07%.
Same read-out and setting: the result for `CC(C)Cc1ccc(C(C)c2nnc3sc(S)nn23)cc1` (centres undefined) reads 72.1%.
